Experiments:
[1] = target: D(1A) dopamine receptor (Rattus norvegicus, UniProt P18901); test: Binding affinity at Dopamine receptor D1 in rat neostriatum by [3H]-SCH- 23390 displacement.; assay type: tissue-based, Striatum
Outline: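 Tissue: sections of neostriatum from male Sprague–Dawley rats (250–300 g). Test substances dissolved in distilled water. Values are mean ± SEM of five to seven independent experiments, each run in triplicate.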

[2] = target: D(2) dopamine receptor (Rattus norvegicus, UniProt P61169); test: Binding affinity at Dopamine receptor D2 in rat neostriatum frozen sections by [3H]-spiperone displacement.
Sequence of D(2) dopamine receptor (P61169 whole entry): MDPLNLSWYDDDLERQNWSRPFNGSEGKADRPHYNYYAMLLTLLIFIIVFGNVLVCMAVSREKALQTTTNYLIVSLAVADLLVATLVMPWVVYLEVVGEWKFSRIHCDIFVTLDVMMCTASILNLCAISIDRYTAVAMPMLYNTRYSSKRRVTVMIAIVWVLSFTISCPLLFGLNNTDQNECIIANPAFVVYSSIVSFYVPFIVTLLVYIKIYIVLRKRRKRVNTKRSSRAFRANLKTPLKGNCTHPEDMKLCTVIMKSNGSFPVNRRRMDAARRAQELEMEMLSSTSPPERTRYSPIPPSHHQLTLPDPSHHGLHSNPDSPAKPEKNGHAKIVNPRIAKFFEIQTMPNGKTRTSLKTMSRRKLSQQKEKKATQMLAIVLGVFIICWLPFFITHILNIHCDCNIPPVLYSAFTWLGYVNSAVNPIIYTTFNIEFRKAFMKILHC

Sequence of D(1A) dopamine receptor (P18901 whole entry): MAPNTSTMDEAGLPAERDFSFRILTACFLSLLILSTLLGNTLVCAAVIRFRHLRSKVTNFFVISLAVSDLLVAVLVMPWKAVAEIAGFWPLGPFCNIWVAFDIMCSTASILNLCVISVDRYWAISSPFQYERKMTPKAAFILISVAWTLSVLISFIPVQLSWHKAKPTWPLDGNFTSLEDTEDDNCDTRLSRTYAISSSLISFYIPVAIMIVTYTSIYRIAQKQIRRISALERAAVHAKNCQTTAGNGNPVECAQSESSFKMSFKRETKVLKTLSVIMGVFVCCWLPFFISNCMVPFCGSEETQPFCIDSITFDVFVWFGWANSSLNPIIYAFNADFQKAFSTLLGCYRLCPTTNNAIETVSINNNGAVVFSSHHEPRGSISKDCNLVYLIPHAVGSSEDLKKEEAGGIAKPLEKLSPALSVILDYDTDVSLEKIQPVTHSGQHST

| Ki [1] [nM] | Ki [2] [nM] | SMILES |
| --- | --- | --- |
| 28.5 | 51.5 | CCCN(CCC)[C@@H]1Cc2ccc(O)cc2[C@H]1c1ccccc1 (stereo in doubt; (+)-15a) |
| > 1000 | > 1000 | C=CCN(C)[C@@H]1Cc2cc(O)ccc2[C@H]1c1ccccc1 (stereo in doubt; (-)-16b) |
| 0.9 | 0.3 | CCCN(C)[C@@H]1Cc2ccc(O)cc2[C@H]1c1ccccc1 (stereo in doubt; (+)-17a) |
| > 1000 | > 1000 | C=CCN(C)[C@@H]1Cc2cc(O)ccc2[C@H]1c1ccccc1 (stereo in doubt; (+)-16b) |
| 1.4 | > 1000 | CCCN(CCC)[C@@H]1Cc2cc(O)ccc2[C@H]1c1ccccc1 (stereo in doubt; (+)-15b) |
| > 1000 | > 1000 | CCCN(C)[C@@H]1Cc2cc(O)ccc2[C@H]1c1ccccc1 (stereo in doubt; (+)-17b) |
| 1.76 | > 1000 | CCCN(CCC)[C@@H]1Cc2cc(O)ccc2[C@H]1c1ccccc1 (stereo in doubt; (-)-15b) |
| 0.88 | 0.34 | CCCN(C)[C@@H]1Cc2ccc(O)cc2[C@H]1c1ccccc1 (stereo in doubt; (-)-17a) |
| 3 | 37.5 | C=CCN(C)[C@@H]1Cc2ccc(O)cc2[C@H]1c1ccccc1 (stereo in doubt; (+)-16a) |
| > 1000 | > 1000 | CCCN(C)[C@@H]1Cc2cc(O)ccc2[C@H]1c1ccccc1 (stereo in doubt; (-)-17b) |
| 1.87 | > 1000 | N[C@@H]1Cc2cc(O)ccc2[C@H]1c1ccccc1 (stereo in doubt; (+)-14b) |
| 26.4 | 0.84 | CCCN(CCC)[C@@H]1Cc2ccc(O)cc2[C@H]1c1ccccc1 (stereo in doubt; (-)-15a) |
| 0.79 | 0.43 | C=CCN(C)[C@@H]1Cc2ccc(O)cc2[C@H]1c1ccccc1 (stereo in doubt; (-)-16a) |
| 18.7 | > 1000 | N[C@@H]1Cc2cc(O)ccc2[C@H]1c1ccccc1 (stereo in doubt; (-)-14b) |

| SMILES | Ki [1] [nM] | Ki [2] [nM] |
| --- | --- | --- |
| C[C@@]1(c2ccccc2)c2cc(O)c(O)cc2C[C@@]1(C)N | 5.5 | > 1000 |
| N[C@@H]1Cc2ccc(O)cc2[C@H]1c1ccccc1 (stereo in doubt; (+)-14a) | 2.5 | 0.59 |
| N[C@@H]1Cc2ccc(O)cc2[C@H]1c1ccccc1 (stereo in doubt; (-)-14a) | 34.5 | 0.89 |

From ChEMBL document CHEMBL1129449 (J Med Chem, 1996)
